Source: ChEMBL document CHEMBL1275359, “Pro-apoptotic activity of lipidic α-amino acids isolated from Protopalythoa variabilis” (Bioorg Med Chem, 2010)
The source made the active and inactive calls.

Columns and labels:
Type in all cases: functional, cell-based
MDA-MB-435 = assay: Cytotoxicity against human MDA-MB-435 cells at 5 ug/ml after 72 hrs by MTT assay
How it was run: (§1)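 Cells kept in log-phase growth in RPMI-1640 with 2 mM glutamine, 10% fetal calf serum, streptomycin and 100 U/ml penicillin at 37 °C, 5% CO₂. Single concentration of 5 µg/ml applied for 72 h. Growth read by MTT, reported as percent growth inhibition relative to untreated cells. Data from three to four experiments.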

SF-295 = assay: Cytotoxicity against human SF295 cells at 5 ug/ml after 72 hrs by MTT assay; how it was run: as §1
HCT-8 = assay: Cytotoxicity against human HCT8 cells at 5 ug/ml after 72 hrs by MTT assay; how it was run: as §1
HL-60 = assay: Cytotoxicity against human HL60 cells at 5 ug/ml after 72 hrs by MTT assay; how it was run: as §1

Measured: Activity

CCCCCCCCCCC(N)C(=O)OC (stereo not drawn)
active: MDA-MB-435 | SF-295 | HCT-8 | HL-60

CCCCCCCCC(N)C(=O)OC (stereo not drawn)
active: MDA-MB-435 | SF-295 | HCT-8 | HL-60
